The source made the active and inactive calls. No cut-off for these calls is given here.
Columns and labels:
[1] = tested on: Cryptosporidium parvum; assay: Antimicrobial activity against Cryptosporidium parvum infected in HCT8 cells assessed as growth inhibition rate at 22 to 90 uM after 48 hrs; type: functional, organism-based; settings: HCT-8
How it was run: (§1)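 HCT-8 monolayers inoculated with 8 × 10^5 oocysts/ml, then incubated with 90, 45 or 22 μM compound (DMSO stock diluted in PBS). Fixed cultures stained with rhodamine-C3C3 mAb; developmental stages (meronts, gamonts) counted per field over 30 fields, mean of four replicate wells ± SD; percent growth inhibition versus medium and inhibition score (0–4).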

[2] = tested on: Cryptosporidium parvum; assay: Antiparasitic activity against Cryptosporidium parvum sprozoites assessed as growth inhibition at 90 uM after 48 hrs; type: functional; settings: read-out: GI
How it was run: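 Excysted sporozoite suspension incubated with 90 μM compound at 37°C for 30 min, then used to infect confluent HCT-8 monolayers. Developmental stages counted after rhodamine-C3C3 mAb staining, 30 fields/well, four replicate wells; percent inhibition versus medium control and inhibition score.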

[3] = tested on: Cryptosporidium parvum; assay: Antimicrobial activity against Cryptosporidium parvum infected in HCT8 cells assessed as growth inhibition at 90 uM pretreated for 30 min before infection measured after 48 hrs; type: functional; settings: HCT-8, read-out: GI
How it was run: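 HCT-8 cells preincubated with 90 μM compound at 37°C for 30 min, then infected with excysted oocysts (8 × 10^5/ml). Meronts and gamonts counted after rhodamine-C3C3 mAb staining, 30 fields/well, four replicate wells; percent inhibition versus medium control and inhibition score.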

[4] = tested on: Cryptosporidium parvum; assay: Antiparasitic activity against Cryptosporidium parvum infected into human HCT-8 cells assessed as growth inhibition at 22 uM after 48 hrs; type: functional; settings: HCT-8, 48 h, read-out: GI; how it was run: as §1
[5] = tested on: Cryptosporidium parvum; assay: Antimicrobial activity against Cryptosporidium parvum infected in SCID mouse assessed as decrease in oocyst shedding at 125 mg/kg/day, po for 2 weeks and measured 3 to 7 days after treatment; type: functional, organism-based
How it was run: (§2)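 Female C.B-17 SCID mice, 7 weeks old, infected orally with 1 × 10^7 oocysts in PBS; chronic infection allowed for 25 days. Compound suspended with polyvinylpyrrolidone, given orally at 250 (n=10) or 125 (n=10) mg/kg/day for 2 weeks; controls were PVP in water and untreated mice. Oocysts per 50 μl concentrated feces counted by IIF every 3 days; ANOVA with LSD.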

[6] = tested on: Cryptosporidium parvum; assay: Antimicrobial activity against Cryptosporidium parvum DE infected in HCT8 cells assessed as growth inhibition at 90 uM after 24 hrs; type: functional; settings: HCT-8, 24 h, read-out: GI
How it was run: (§3)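 Confluent HCT-8 monolayers inoculated with 8 × 10^5 excysted oocysts/ml, then infected cells treated with 90 μM compound (DMSO stock diluted in PBS) at 37°C in 5% CO2 (24 h per table footnote; 48 h per text). Fixed cells stained with rhodamine-labeled C3C3 mAb; meronts and gamonts counted in 30 fields/well, four replicate wells; percent inhibition and inhibition score versus medium control.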

[7] = tested on: Cryptosporidium parvum; assay: Antiparasitic activity against Cryptosporidium parvum infected into human HCT-8 cells assessed as growth inhibition at 90 uM after 48 hrs; type: functional; settings: HCT-8, 48 h, read-out: GI; how it was run: as §3
[8] = tested on: Cryptosporidium parvum; assay: Antiparasitic activity against Cryptosporidium parvum infected into human HCT-8 cells assessed as growth inhibition at 45 uM after 48 hrs; type: functional; settings: HCT-8, 48 h, read-out: GI; how it was run: as §1
[9] = tested on: Cryptosporidium parvum; assay: Antimicrobial activity against Cryptosporidium parvum infected in SCID mouse assessed as decrease in oocyst shedding at 125 mg/kg/day, po for 2 weeks and measured every 3 days during treatment; type: functional, organism-based; how it was run: as §2
[10] = tested on: HCT-8; assay: Cytotoxicity against human HCT8 cells assessed as cell viability by MTT assay; type: cell-based
How it was run: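 HCT-8 cells exposed to compound and viability measured by MTT assay as percent viable cells.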

[11] = tested on: Cryptosporidium parvum; assay: Antimicrobial activity against Cryptosporidium parvum infected in HCT8 cells assessed as decrease in parasite count at 22 to 90 uM after 48 hrs; type: functional, organism-based; settings: HCT-8; how it was run: as §1
[12] = tested on: Cryptosporidium parvum; assay: Antimicrobial activity against Cryptosporidium parvum infected in SCID mouse assessed as decrease in oocyst shedding at 250 mg/kg/day, po for 2 weeks and measured 3 to 7 days after treatment; type: functional, organism-based; how it was run: as §2

Oc1c(I)cc(I)cc1I
Activity [1]: Dose-dependent effect
inhibition of growth at 90 µM [2]: 27.8%
inhibition of growth at 90 µM [3]: 36%
inhibition of growth at 22 µM [4]: 50.1%
Activity [5]: inactive
inhibition of growth at 90 µM [6]: 99.6%
inhibition of growth at 90 µM [7]: 96.5%
inhibition of growth at 45 µM [8]: 92.5%
Activity [9]: Active
Activity [10]: Non-toxic
Activity [11]: Dose-dependent effect
Activity [12]: inactive

From ChEMBL document CHEMBL1255256, “Bobel-24 activity against Cryptosporidium parvum in cell culture and in a SCID mouse model” (Antimicrob Agents Chemother, 2008)
